Calls of active or inactive are those of the source. The calls are words filed in the database; no cut-off is given here.
Legend:
[1] = molecular target: T1, Retinoic acid receptor RXR-alpha/oxysterols receptor LXR-alpha (Homo sapiens, UniProt P19793+Q13133); test: Agonist activity at human RXRalpha/LXRalpha expressed in human HCT116 cells assessed as reduction in SREBP-mediated transcription activity at 100 nM incubated for 24 hrs by luciferase reporter gene assay relative to bexarotene; type: cell-based; design: scale not given: the % may be the effect or the level left; conditions: 0.1 µM
T1 sequence (P19793 whole entry): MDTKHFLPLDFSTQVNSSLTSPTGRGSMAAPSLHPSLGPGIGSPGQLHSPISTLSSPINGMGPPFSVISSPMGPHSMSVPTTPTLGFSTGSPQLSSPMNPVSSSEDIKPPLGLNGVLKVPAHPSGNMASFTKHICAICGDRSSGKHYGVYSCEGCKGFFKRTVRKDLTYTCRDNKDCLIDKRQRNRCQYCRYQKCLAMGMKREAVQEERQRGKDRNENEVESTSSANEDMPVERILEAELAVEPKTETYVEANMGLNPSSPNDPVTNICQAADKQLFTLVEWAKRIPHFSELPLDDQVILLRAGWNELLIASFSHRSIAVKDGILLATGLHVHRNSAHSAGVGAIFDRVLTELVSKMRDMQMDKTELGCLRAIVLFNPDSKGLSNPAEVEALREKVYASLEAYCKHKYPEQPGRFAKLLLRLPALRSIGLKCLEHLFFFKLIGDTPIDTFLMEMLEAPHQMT
T1 sequence (Q13133 whole entry): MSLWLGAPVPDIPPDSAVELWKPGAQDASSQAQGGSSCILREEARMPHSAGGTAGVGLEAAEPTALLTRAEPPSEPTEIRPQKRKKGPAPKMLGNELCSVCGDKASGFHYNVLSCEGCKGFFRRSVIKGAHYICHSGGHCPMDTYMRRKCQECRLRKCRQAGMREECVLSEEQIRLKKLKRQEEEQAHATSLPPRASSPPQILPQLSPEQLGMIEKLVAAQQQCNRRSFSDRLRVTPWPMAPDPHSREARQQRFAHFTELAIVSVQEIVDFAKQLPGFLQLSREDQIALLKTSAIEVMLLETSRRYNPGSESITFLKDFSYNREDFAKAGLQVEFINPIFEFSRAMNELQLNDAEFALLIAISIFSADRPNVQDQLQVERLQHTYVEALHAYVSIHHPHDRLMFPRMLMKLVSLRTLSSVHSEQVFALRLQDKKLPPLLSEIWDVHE
Procedure, shortened: (§1)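 HCT116 cells co-transfected for 24 h with 100 ng pBP1c(6500)-Luc (about 6500 bp murine SREBP-1c promoter), 10 ng human LXRα and 20 ng renilla. Treated 24 h with compound at 100 nM, alone or with 100 nM TO901317. Luciferase output. Three independent assays in triplicate; bexarotene = 100%.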

[2] = molecular target: Retinoid X receptor (Homo sapiens) (UniProt P28702+P48443+P19793); test: Agonist activity at human RXR binding domain and activation domain expressed in human HCT116 cells assessed as rexinoid activity at 25 nM incubated for 24 hrs by luciferase reporter gene based mammalian two-hybrid assay relative to bexarotene; type: cell-based
Retinoid X receptor (Homo sapiens), sequence (P28702 whole entry, looked up, one chain of several, the tested form may be a part): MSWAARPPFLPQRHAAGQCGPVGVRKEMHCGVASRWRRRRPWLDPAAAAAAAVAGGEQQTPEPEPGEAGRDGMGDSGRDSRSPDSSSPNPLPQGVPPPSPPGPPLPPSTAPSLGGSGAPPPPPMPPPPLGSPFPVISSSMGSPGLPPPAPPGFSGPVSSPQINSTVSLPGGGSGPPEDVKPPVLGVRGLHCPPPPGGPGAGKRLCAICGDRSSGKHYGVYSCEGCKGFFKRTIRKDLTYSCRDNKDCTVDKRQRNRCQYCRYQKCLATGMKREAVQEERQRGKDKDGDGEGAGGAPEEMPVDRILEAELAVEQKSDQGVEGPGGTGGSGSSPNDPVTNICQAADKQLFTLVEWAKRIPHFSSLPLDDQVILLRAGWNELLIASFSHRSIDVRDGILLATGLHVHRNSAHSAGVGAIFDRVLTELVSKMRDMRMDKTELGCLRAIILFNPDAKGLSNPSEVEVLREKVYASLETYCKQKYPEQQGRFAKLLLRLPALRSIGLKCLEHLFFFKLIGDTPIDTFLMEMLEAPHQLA
Retinoid X receptor (Homo sapiens), sequence (P48443 whole entry, looked up, one chain of several, the tested form may be a part): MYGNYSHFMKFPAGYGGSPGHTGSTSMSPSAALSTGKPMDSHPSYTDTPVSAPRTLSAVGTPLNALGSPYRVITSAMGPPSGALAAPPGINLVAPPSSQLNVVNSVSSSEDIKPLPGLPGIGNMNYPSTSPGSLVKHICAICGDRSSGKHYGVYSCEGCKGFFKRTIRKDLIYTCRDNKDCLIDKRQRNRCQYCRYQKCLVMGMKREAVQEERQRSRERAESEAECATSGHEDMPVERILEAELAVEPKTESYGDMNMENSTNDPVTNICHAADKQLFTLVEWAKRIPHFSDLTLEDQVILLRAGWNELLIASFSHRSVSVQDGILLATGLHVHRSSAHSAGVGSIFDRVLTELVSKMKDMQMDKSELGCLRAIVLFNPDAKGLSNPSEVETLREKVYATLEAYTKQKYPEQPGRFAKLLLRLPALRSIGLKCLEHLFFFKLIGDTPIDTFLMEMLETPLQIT
Procedure, shortened: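 HCT-116 cells plated overnight (80,000/well, DMEM with 10% FBS), co-transfected for 24 h with human RXR binding-domain (bait) and activation-domain (prey) vectors, pFR-Luc Gal4 reporter and renilla control. Treated 24 h at 25, 100 or 1000 nM final; vehicle ethanol or DMSO 0.1%. Dual-luciferase read-out. Three independent assays in triplicate; bexarotene set to 100%.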

[3] = system: HuT78; test: Growth inhibition of human HUT78 cells at 200 nM incubated for 72 hrs by MTS assay relative to bexarotene; type: functional; conditions: HuT78, 72 h, read-out: GI
Procedure, shortened: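 Hut78 cells in RPMI with 10% FBS at 37°C, 5% CO2. Plated 7,500 cells/well and immediately dosed at 200 nM for 72 h. MTS read at A490; percent inhibition with media control set to 0.0, compared with bexarotene set to 100%. Mean of three independent experiments.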

[4] = molecular target: T2, Retinoic acid receptor RXR-alpha (Homo sapiens) (UniProt P19793); test: Agonist activity at human RXRalpha expressed in human HCT116 cells assessed as increase in RXRE-mediated transcription at 25 nM incubated for 24 hrs by RXRE luciferase reporter gene assay relative to bexarotene; type: cell-based
T2 sequence (whole entry): T1 sequence (P19793 whole entry)
Procedure, shortened: (§2)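 HCT-116 cells (80,000/well) co-transfected for 24 h with 250 ng RXRE-luciferase reporter (DR1 element from the rat cellular retinol binding protein II gene), 25 ng pSG5-human RXRα and 20 ng renilla. Dosed 24 h at 25, 100 or 1000 nM final; ethanol or DMSO vehicle 0.1%. Dual-luciferase read-out. Three independent assays in triplicate; bexarotene = 100%.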

[5] = Lipid risk index, ratio of agonist activity at human RXRalpha/LXRalpha expressed in human HCT116 cells assessed as reduction in SREBP-mediated transcription activity to agonist activity at human RXRalpha expressed in human HCT116 cells assessed as increase in RXRE-mediated transcription
Procedure, shortened: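 Lipid risk index: SREBP-promoter luciferase activity (HCT116, LXRα-transfected, 100 nM compound with or without 100 nM TO901317, 24 h) divided by RXRE activity at 100 nM. The SREBP:RXRE ratio for bexarotene is set to 1.0.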

[6] = Mutagenicity in Saccharomyces cerevisiae D7 assessed as induction of mutagenesis by measuring forward and reverse mutations up to 0.1 mg/mL; type: toxicity
[7] = molecular target: T2, Retinoic acid receptor RXR-alpha (Homo sapiens); test: Agonist activity at human RXRalpha expressed in human HCT116 cells assessed as increase in RXRE-mediated transcription at 100 nM incubated for 24 hrs by RXRE luciferase reporter gene assay relative to bexarotene; type: cell-based; procedure, shortened: as §2
[8] = molecular target: T1, Retinoic acid receptor RXR-alpha/oxysterols receptor LXR-alpha; test: Agonist activity at human RXRalpha/LXRalpha expressed in human HCT116 cells assessed as reduction in SREBP-mediated transcription activity at 100 nM incubated for 24 hrs by luciferase reporter gene assay in presence of 100 nM LXR agonist TO901317 relative to bexarotene; type: cell-based; design: scale not given: the % may be the effect or the level left; conditions: 0.1 µM; procedure, shortened: as §1
[9] = system: HuT78; test: Inhibition of HDAC1 gene expression in human HUT78 cells at 100 nM incubated for 48 hrs by quantitative real-time PCR method; type: functional
Procedure, shortened: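 Hut78 cells resuspended in RPMI with 1% FBS, plated 750,000/well and dosed at 100 nM for 48 h. Total RNA extracted, 0.5 µg DNase-treated RNA reverse-transcribed, then qPCR for HDAC1. Quantified by ΔΔCt, normalized to GAPDH and relative to vehicle-treated cells (2^-ΔΔCt).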

[10] = molecular target: T2, Retinoic acid receptor RXR-alpha (Homo sapiens); test: Agonist activity at human RXRalpha expressed in human HCT116 cells assessed as increase in RXRE-mediated transcription incubated for 24 hrs by RXRE luciferase reporter gene assay; type: cell-based

Structure (SMILES)	Activity [1]	Activity [2] [%]	Activity [4] [%]	Activity [7] [%]	fold change (FC) [2]	Activity [8] [%]	Activity [10]	inhibition of growth at 0.2 µM [3] [%]	Ratio [5]	Activity [6]	inhibition at 0.1 µM ([9]; HuT78, 48 h) [%]	inhibition [9]
CCN(c1ccc(C(=O)O)cc1)c1cc2c(cc1C)C(C)(C)CCC2(C)C	54 to 79%	140 to 150	27 to 66	16 to 32	–	–	–	35 to 51	0.48 - 0.65	Non-Toxic	–	–
CCN(c1ccc2c(c1)C(C)(C)CCC2(C)C)c1ccc(C(=O)O)cn1	Active	–	27 to 66	68 to 89	2	13 to 17	–	> 85	0.49 - 0.51	Non-Toxic	–	inactive

Further lines, with some results ahead:

Activity [1]	Activity [2] [%]	Activity [4] [%]	Activity [7] [%]	fold change (FC) [2]	Activity [8] [%]	Activity [10]	Structure (SMILES)	inhibition of growth at 0.2 µM [3] [%]	Ratio [5]	Activity [6]	inhibition at 0.1 µM ([9]; HuT78, 48 h) [%]	inhibition [9]
54 to 79%	140 to 150	27 to 66	16 to 32	–	–	–	CCN(c1ccc(C(=O)O)c(F)c1)c1cc2c(cc1C)C(C)(C)CCC2(C)C	55 to 80	0.48 - 0.65	Non-Toxic	–	–
Active	–	27 to 66	68 to 89	2	13 to 17	–	CCN(c1ncc(C(=O)O)cn1)c1cc2c(cc1C)C(C)(C)CCC2(C)C	55 to 80	0.49 - 0.51	Non-Toxic	28	–
54 to 79%	11.3	–	–	–	33	inactive	CCN(c1ccc2c(c1)C(C)(C)CCC2(C)C)c1cnc(C(=O)O)cn1	35 to 51	0.48 - 0.65	Non-Toxic	–	–

Reference: ChEMBL document CHEMBL4428090, “Modeling, Synthesis, and Biological Evaluation of Potential Retinoid X Receptor (RXR)-Selective Agonists: Analogues of 4-[1-(3,5,5,8,8-Pentamethyl-5,6,7,8-tetrahydro-2-naphthyl)ethynyl]benzoic Acid (Bexarotene) and 6-(Ethyl(5,5,8,8-tetrahydronaphthalen-2-yl)amino)nicotinic Acid (NEt-TMN)” (J Med Chem, 2016)
